In ChEMBL document CHEMBL1151321, “Bisamides, lignans, triterpenes, and insecticidal Cyclopenta[b]benzofurans from Aglaia species” (J Nat Prod, 1998):

Key:
Spodoptera littoralis [1] = assay: Insecticidal activity against Spodoptera littoralis larvae assessed as survival rat after 5 days; type: functional
Outline: (§1)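 Larvae kept 5 days in a moist chamber at 29 °C in darkness, then survival and larval weight compared with a carrier-only control group. Run in triplicate; LC50 (survival) and EC50 (growth) from dose-response curves by probit-log analysis.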

Spodoptera littoralis [2] = assay: Insecticidal activity against Spodoptera littoralis larvae assessed as growth inhibition after 5 days; type: functional, organism-based; outline: as §1
Lymantria dispar = assay: Insecticidal activity against Lymantria dispar larvae assessed as mean weight of surviving larvae after 8 days; type: functional, organism-based
Outline: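 Freshly hatched larvae (n = 10) from a laboratory colony reared on wheat germ-casein diet, fed diet spiked with 1 μg – 100 μg/g fresh wt of compound. Kept 8 days in a moist chamber at 26 °C in darkness. Mean weight of surviving larvae compared with controls. Commercial azadirachtin (>96%) as positive control. Three replicates; LC50/EC50 from dose-response curves by probit-log analysis.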

## COC(=O)[C@H]1[C@@H](OC(C)=O)[C@@]2(O)c3c(cc4c(c3OC)OCO4)O[C@@]2(c2ccc(OC)cc2)[C@@H]1c1ccccc1
Spodoptera littoralis [1]
  LC50: 12.2 µg/g
Spodoptera littoralis [2]
  EC50: 1.2 µg/g

## COc1ccc(C2C(=O)Oc3cc4c(c(OC)c32)OCO4)cc1 (stereo unspecified) [AGLALACTONE]
Spodoptera littoralis [1]
  LC50: >100 µg/g
Spodoptera littoralis [2]
  EC50: > 100 µg/g

## C/C=C(\C)C(=O)O[C@H]1C[C@@H](OC(C)=O)[C@@]2(C(=O)OC)CO[C@H]3[C@@H](O)[C@@](C)([C@]45O[C@@]4(C)[C@@H]4C[C@H]5O[C@@H]5OC=C[C@@]54O)[C@H]4[C@]1(CO[C@]4(O)C(=O)OC)[C@@H]32 [AZADIRACHTIN A]
Lymantria dispar
  EC50: 0.6 µg/g
Spodoptera littoralis [1]
  LC50: 6.1 µg/g
Spodoptera littoralis [2]
  EC50: 0.11 µg/g

## CC(=O)N(CCCCNC(=O)/C=C/c1ccccc1)C(=O)CCc1ccccc1 [EDULIMIDE]
Spodoptera littoralis [1]
  LC50: >250 µg/g
Spodoptera littoralis [2]
  EC50: > 250 µg/g

## COc1cc(C[C@H]2CO[C@H](c3ccc(O)c(OC)c3)[C@H]2COC(C)=O)ccc1O [LARICIRESINOL ACETATE]
Spodoptera littoralis [1]
  LC50: >250 µg/g
Spodoptera littoralis [2]
  EC50: > 250 µg/g

## COC(=O)[C@H]1[C@@H](O)[C@@]2(O)c3c(cc4c(c3OC)OCO4)O[C@@]2(c2ccc(OC)cc2)[C@@H]1c1ccccc1 [PANNELLIN]
Lymantria dispar
  EC50: 1.4 µg/g
Spodoptera littoralis [1]
  LC50: 2.1 µg/g
Spodoptera littoralis [2]
  EC50: 0.24 µg/g

## CC(C)(O)C(=O)NC1CCCN1C(=O)/C=C/c1ccccc1 (stereo unspecified) [PIRIFERINOL]
Spodoptera littoralis [1]
  LC50: >250 µg/g
Spodoptera littoralis [2]
  EC50: > 250 µg/g
